Reference: PMC8165011 (European journal of medicinal chemistry, 2021)
In brackets after ≈: the same amount, converted by molar mass. Read-outs that look alike come from different tables or passages of the source.

Assays:
Assay type in all cases: cell-based
[1] = system: tested Gram-positive strains; test: MIC assay, summary over the tested Gram-positive strains; conditions: for antimicrobial activity (in words): tested Gram-positive strains
Outline: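 CLSI standard broth microdilution. Test compound started at 50 µg/ml and serially diluted 2-fold. Run in triplicate.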

[2] = system: antibiotic susceptible E. faecalis ATCC 29212 (Ef12); test: MIC assay; conditions: Enterococcus faecalis, ATCC29212, read-out: MIC Efl2
[3] = system: S. aureus clinical isolates (MSSA, MRSA); test: MIC against clinical isolates of S. aureus; conditions: Staphylococcus aureus, MRSA|MSSA
[4] = system: E. faecalis clinical isolates (VRE); test: MIC against clinical isolates of E. faecalis; conditions: Enterococcus faecalis, VRE
[5] = system: E. faecium clinical isolates (VRE); test: MIC against clinical isolates of E. faecium; conditions: Enterococcus faecium, VRE
[6] = system: S. aureus ATCC 700699 (MRSA) stationary phase persister cells; test: Persister cell killing assay; conditions: 64xMIC

`O=C(O)c1ccc(-n2cc(CNc3ccc(N4CCOCC4)c(C(F)(F)F)c3)c(-c3ccc(C(F)(F)F)cc3)n2)cc1` [Compound 68, 4-[4-[[4-morpholino-3-(trifluoromethyl)anilino]methyl]-3-[4-(trifluoromethyl)phenyl]pyrazol-1-yl]benzoic acid] was tested, and the “antimicrobial activity (in words)” value [1] was “highly potent”.

`O=C(O)c1ccc(-n2cc(CNc3ccc(Br)c(C(F)(F)F)c3)c(-c3ccc(C(F)(F)F)cc3)n2)cc1` [Compound 63, 4-[4-[[4-bromo-3-(trifluoromethyl)anilino]methyl]-3-[4-(trifluoromethyl)phenyl]pyrazol-1-yl]benzoic acid] showed an MIC [2] of 1.56 µg/mL (≈ 2.67 µM).

Compound `O=C(O)c1ccc(-n2cc(CNc3cccc(OC(F)(F)F)c3)c(-c3ccc(C(F)(F)F)cc3)n2)cc1` [Compound 50, 4-[4-[[3-(trifluoromethoxy)anilino]methyl]-3-[4-(trifluoromethyl)phenyl]pyrazol-1-yl]benzoic acid] has an MIC ([1]; read-out: MIC values) of 0.78 to 3.12 µg/mL (≈ 1.5 to 5.99 µM).

With `O=C(O)c1ccc(-n2cc(CNc3ccccc3)c(-c3ccc(C(F)(F)F)cc3)n2)cc1` [Compound 41, 4-[4-(anilinomethyl)-3-[4-(trifluoromethyl)phenyl]pyrazol-1-yl]benzoic acid] the MIC ([1]; read-out: MIC value as low as) was at least 3.12 µg/mL.

In the case of `O=C(O)c1ccc(-n2cc(CNc3cc(Cl)c(O)c(Cl)c3)c(-c3ccc(C(F)(F)F)cc3)n2)cc1` [Compound 78, 4-[4-[(3,5-dichloro-4-hydroxy-anilino)methyl]-3-[4-(trifluoromethyl)phenyl]pyrazol-1-yl]benzoic acid], the “antimicrobial activity (in words)” value [1] was “inactivity”.

With `NS(=O)(=O)c1ccc(NCc2cn(-c3ccc(C(=O)O)cc3)nc2-c2ccc(C(F)(F)F)cc2)cc1` [Compound 49, 4-[4-[(4-sulfamoylanilino)methyl]-3-[4-(trifluoromethyl)phenyl]pyrazol-1-yl]benzoic acid] the “antimicrobial activity (in words)” value [1] was “almost eliminated the activity”.

Work on `Cc1onc(-c2ccccc2)c1C(=O)N[C@@H]1C(=O)N2[C@@H]1SC(C)(C)[C@@H]2C(=O)O` [Oxa, Oxacillin] yielded an MIC ([3]; S. aureus 1088064, MRSA) of 64 µg/mL (≈ 159 µM), an MIC ([3]; S. aureus 1088610, MRSA) of 64 µg/mL (≈ 159 µM) and an MIC ([3]; S. aureus 1088888, MRSA) of over 64 µg/mL. It also gave an MIC ([3]; S. aureus 1089106, MRSA) of 64 µg/mL (≈ 159 µM), an MIC ([4]; E. faecalis 1088051, VRE) of 64 µg/mL (≈ 159 µM) and an MIC ([4]; E. faecalis 1091563, VRE) of 64 µg/mL (≈ 159 µM). The MIC ([4]; E. faecalis 1091720, VRE) was 64 µg/mL (≈ 159 µM), the MIC ([4]; E. faecalis 1094112, VRE) was over 64 µg/mL and the MIC ([4]; E. faecalis 1100440, VRE) was over 64 µg/mL. It also gave an MIC ([5]; E. faecium 1088168, VRE) of over 64 µg/mL, an MIC ([5]; E. faecium 1088228, VRE) of over 64 µg/mL and an MIC ([5]; E. faecium 1088925, VRE) of over 64 µg/mL. The MIC ([5]; E. faecium 1089544, VRE) was over 64 µg/mL and the MIC ([5]; E. faecium 1091282, VRE) was over 64 µg/mL.

In the case of `CNC(C)C1CCC(N)C(OC2C(N)CC(N)C(OC3OCC(C)(O)C(NC)C3O)C2O)O1` (centres unmarked) [gentamicin, reference compound], the “effect on viability of MRSA persisters (in words)” value [6] was “did not affect the viability”.

For `O=C(O)c1ccc(-n2cc(CNc3cc(F)c(C(F)(F)F)cc3F)c(-c3ccc(C(F)(F)F)cc3)n2)cc1` [Compound 76, 4-[4-[[2,5-difluoro-4-(trifluoromethyl)anilino]methyl]-3-[4-(trifluoromethyl)phenyl]pyrazol-1-yl]benzoic acid], the MIC [2] was 3.12 µg/mL (≈ 5.76 µM).

Work on `O=C(O)c1ccc(-n2cc(CNc3ccc(Br)cc3)c(-c3ccc(C(F)(F)F)cc3)n2)cc1` [Compound 47, 4-[4-[(4-bromoanilino)methyl]-3-[4-(trifluoromethyl)phenyl]pyrazol-1-yl]benzoic acid] yielded an MIC ([1]; read-out: MIC value as low as) of at least 0.78 µg/mL.

In the case of `Cc1ccc(NCc2cn(-c3ccc(C(=O)O)cc3)nc2-c2ccc(C(F)(F)F)cc2)cc1Cl` [Compound 58, 4-[4-[(3-chloro-4-methyl-anilino)methyl]-3-[4-(trifluoromethyl)phenyl]pyrazol-1-yl]benzoic acid], the “antimicrobial activity (in words)” value [1] was “inhibited the growth of tested bacteria efficiently”.

In the case of `O=C(O)c1ccc(-n2cc(CNc3cccc(Br)c3)c(-c3ccc(C(F)(F)F)cc3)n2)cc1` [Compound 46, 4-{4-[(3-bromoanilino)methyl]-3-[4-(trifluoromethyl)phenyl]-1H-pyrazol-1-yl}benzoic acid], the MIC ([1]; read-out: MIC value as low as) was at least 0.78 µg/mL.

In the case of `O=C(O)c1ccc(-n2cc(CNc3ccc(C(=O)O)c(C(F)(F)F)c3)c(-c3ccc(C(F)(F)F)cc3)n2)cc1` [Compound 67, 4-[[1-(4-carboxyphenyl)-3-[4-(trifluoromethyl)phenyl]pyrazol-4-yl]methylamino]-2-(trifluoromethyl)benzoic acid], the “antimicrobial activity (in words)” value [1] was “eliminated the activity”.
